Measurements: ChEMBL document CHEMBL4118192, “BET bromodomain ligands: Probing the WPF shelf to improve BRD4 bromodomain affinity and metabolic stability” (Bioorg Med Chem, 2018)

How the values were obtained:
DU-145 = assay: Growth inhibition of human DU145 cells at 10 uM after 48 hrs by sulforhodamine B assay relative to control; format: functional; details: DU-145, 48 h, read-out: GI
Summary of the method: (§1)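 NCI-60 single-dose screen at 10 μM for 48 h. Percent growth inhibition was measured by sulforhodamine B staining of cellular protein.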

[1] = target: Histone acetyltransferase KAT2B (Homo sapiens) (UniProt Q92831); assay: Inhibition of human partial length PCAF (G715 to D831 residues) expressed in bacterial expression system assessed as residual activity at 1 uM by BROMOscan assay relative to control
Histone acetyltransferase KAT2B (Homo sapiens), sequence (Q92831 whole entry, looked up, the tested form may be a part): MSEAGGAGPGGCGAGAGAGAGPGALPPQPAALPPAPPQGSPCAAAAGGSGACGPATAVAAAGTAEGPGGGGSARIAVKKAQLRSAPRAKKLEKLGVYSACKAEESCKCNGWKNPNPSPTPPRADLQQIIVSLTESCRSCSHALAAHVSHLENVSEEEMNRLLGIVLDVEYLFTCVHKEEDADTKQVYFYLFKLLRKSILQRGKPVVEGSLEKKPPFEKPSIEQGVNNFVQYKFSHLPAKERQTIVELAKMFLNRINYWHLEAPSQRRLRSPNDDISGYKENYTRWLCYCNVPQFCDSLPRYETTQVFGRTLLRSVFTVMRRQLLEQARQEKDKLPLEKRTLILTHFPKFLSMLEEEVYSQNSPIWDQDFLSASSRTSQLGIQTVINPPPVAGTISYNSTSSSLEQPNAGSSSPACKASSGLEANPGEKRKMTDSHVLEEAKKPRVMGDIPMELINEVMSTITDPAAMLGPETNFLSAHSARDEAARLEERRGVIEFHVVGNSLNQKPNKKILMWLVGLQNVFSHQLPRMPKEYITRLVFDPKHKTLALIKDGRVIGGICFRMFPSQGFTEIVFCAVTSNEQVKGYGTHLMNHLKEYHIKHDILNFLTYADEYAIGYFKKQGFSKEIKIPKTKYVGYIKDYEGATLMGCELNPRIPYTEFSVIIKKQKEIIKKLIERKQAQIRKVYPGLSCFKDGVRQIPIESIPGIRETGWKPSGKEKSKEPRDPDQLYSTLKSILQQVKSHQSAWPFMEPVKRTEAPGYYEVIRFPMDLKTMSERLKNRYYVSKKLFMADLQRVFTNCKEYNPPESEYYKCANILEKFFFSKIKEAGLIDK

HT-29 = assay: Growth inhibition of human HT-29 cells after 48 hrs by SRB assay; format: functional; details: HT-29, 48 h
Summary of the method: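 In-house assay. Cells were seeded into 96-well plates at a density for exponential growth and treated with a concentration range for 48 h. They were then fixed in 10% (w/v) TCA and stained with sulforhodamine B. The 50% growth-inhibitory concentration relative to control cells was calculated as the mean of three repeats ± standard deviation.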

HCT-116 = assay: Growth inhibition of human HCT116 cells after 48 hrs by sulforhodamine B assay; format: functional; details: HCT-116, 48 h
Summary of the method: (§2)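 NCI-60 panel screen. Cells were exposed for 48 h at five concentrations between 10 nM and 100 μM. Cellular protein was read by sulforhodamine B staining, and GI50 and total growth inhibition (TGI) concentrations were derived.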

[2] = target: ATPase family AAA domain-containing protein 2B (Homo sapiens) (UniProt Q9ULI0); assay: Inhibition of human partial length ATAD2B (Q955 to R1082 residues) expressed in bacterial expression system assessed as residual activity at 1 uM by BROMOscan assay relative to control
ATPase family AAA domain-containing protein 2B (Homo sapiens), sequence (Q9ULI0 whole entry, the tested form may be a part): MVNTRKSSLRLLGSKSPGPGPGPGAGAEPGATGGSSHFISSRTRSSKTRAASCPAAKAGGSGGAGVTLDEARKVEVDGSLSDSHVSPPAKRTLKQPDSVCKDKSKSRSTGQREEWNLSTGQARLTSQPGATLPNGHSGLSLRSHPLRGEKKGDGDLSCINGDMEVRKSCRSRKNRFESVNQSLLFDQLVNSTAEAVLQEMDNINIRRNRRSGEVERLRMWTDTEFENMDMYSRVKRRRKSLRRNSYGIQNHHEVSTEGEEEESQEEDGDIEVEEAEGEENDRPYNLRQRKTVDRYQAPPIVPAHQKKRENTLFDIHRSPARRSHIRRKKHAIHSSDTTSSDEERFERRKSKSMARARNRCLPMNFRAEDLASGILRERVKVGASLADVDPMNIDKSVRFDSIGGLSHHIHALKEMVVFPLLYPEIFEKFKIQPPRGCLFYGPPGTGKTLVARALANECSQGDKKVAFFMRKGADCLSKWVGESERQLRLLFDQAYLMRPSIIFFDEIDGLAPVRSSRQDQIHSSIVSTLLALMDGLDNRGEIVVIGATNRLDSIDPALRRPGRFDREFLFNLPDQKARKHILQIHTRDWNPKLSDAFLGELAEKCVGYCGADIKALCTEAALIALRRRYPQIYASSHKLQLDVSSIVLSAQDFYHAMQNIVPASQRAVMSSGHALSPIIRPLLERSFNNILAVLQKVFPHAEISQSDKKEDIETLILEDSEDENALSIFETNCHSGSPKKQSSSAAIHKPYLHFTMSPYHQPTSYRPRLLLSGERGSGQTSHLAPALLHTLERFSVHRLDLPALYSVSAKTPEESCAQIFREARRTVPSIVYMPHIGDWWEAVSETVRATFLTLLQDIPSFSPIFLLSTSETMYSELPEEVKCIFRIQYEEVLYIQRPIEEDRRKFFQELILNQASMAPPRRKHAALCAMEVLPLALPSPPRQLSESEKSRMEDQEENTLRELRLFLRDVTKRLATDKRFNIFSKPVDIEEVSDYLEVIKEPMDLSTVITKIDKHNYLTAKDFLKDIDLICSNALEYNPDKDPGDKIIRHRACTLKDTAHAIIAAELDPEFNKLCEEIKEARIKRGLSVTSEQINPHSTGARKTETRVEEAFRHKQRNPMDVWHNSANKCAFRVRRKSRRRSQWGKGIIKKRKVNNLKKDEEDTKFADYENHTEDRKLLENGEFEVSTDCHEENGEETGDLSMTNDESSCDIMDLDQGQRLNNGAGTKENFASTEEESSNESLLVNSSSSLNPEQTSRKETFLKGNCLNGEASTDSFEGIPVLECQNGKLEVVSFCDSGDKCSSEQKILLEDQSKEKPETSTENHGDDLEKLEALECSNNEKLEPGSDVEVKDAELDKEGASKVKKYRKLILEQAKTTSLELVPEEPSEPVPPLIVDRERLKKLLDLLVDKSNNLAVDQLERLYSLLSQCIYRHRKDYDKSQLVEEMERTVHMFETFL

OVCAR-8 = assay: Growth inhibition of human OVCAR8 cells at 10 uM after 48 hrs by sulforhodamine B assay relative to control; format: functional; details: OVCAR-8, 48 h, read-out: GI
Summary of the method: (§3)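 NCI-60 human cancer cell line screen, single-dose pass: cells exposed to 10 μM for 48 h. Cellular protein content read out by sulforhodamine B staining, and growth inhibition expressed relative to untreated control.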

HOP-62 [3] = assay: Growth inhibition of human HOP62 cells at 10 uM after 48 hrs by sulforhodamine B assay relative to control; format: functional; details: HOP-62, 48 h, read-out: GI; summary of the method: as §1
Peregrin (Homo sapiens) = Peregrin (Homo sapiens) (UniProt P55201); assay: Inhibition of human partial length BRPF1 (E627 to G740 residues) expressed in bacterial expression system assessed as residual activity at 1 uM by BROMOscan assay relative to control
UACC-257 = assay: Growth inhibition of human UACC257 cells at 10 uM after 48 hrs by sulforhodamine B assay relative to control; format: functional; details: UACC-257, 48 h, read-out: GI
Summary of the method: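 NCI-60 human cancer cell line screen, single dose of 10 μM for 48 h. Cellular protein content read by sulforhodamine B staining; growth inhibition expressed relative to untreated control.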

[4] = target: Bromodomain and WD repeat-containing protein 1 (Homo sapiens) (UniProt Q9NSI6); assay: Inhibition of human partial length WDR9 bromodomain 2 (A1310 to E1430 residues) expressed in bacterial expression system assessed as residual activity at 1 uM by BROMOscan assay relative to control
[5] = target: Bromodomain-containing protein 4 (Homo sapiens, UniProt O60885); assay: Inhibition of human partial length BRD4 bromodomain 1 (N44 to E168 residues) expressed in bacterial expression system assessed as residual activity at 1 uM by BROMOscan assay relative to control
[6] = target: CREB-binding protein (Homo sapiens) (UniProt Q92793); assay: Inhibition of human partial length CREBBP (R1081 to G1197 residues) expressed in bacterial expression system assessed as residual activity at 1 uM by BROMOscan assay relative to control
CREB-binding protein (Homo sapiens), sequence (Q92793 2-2442 limits assumed): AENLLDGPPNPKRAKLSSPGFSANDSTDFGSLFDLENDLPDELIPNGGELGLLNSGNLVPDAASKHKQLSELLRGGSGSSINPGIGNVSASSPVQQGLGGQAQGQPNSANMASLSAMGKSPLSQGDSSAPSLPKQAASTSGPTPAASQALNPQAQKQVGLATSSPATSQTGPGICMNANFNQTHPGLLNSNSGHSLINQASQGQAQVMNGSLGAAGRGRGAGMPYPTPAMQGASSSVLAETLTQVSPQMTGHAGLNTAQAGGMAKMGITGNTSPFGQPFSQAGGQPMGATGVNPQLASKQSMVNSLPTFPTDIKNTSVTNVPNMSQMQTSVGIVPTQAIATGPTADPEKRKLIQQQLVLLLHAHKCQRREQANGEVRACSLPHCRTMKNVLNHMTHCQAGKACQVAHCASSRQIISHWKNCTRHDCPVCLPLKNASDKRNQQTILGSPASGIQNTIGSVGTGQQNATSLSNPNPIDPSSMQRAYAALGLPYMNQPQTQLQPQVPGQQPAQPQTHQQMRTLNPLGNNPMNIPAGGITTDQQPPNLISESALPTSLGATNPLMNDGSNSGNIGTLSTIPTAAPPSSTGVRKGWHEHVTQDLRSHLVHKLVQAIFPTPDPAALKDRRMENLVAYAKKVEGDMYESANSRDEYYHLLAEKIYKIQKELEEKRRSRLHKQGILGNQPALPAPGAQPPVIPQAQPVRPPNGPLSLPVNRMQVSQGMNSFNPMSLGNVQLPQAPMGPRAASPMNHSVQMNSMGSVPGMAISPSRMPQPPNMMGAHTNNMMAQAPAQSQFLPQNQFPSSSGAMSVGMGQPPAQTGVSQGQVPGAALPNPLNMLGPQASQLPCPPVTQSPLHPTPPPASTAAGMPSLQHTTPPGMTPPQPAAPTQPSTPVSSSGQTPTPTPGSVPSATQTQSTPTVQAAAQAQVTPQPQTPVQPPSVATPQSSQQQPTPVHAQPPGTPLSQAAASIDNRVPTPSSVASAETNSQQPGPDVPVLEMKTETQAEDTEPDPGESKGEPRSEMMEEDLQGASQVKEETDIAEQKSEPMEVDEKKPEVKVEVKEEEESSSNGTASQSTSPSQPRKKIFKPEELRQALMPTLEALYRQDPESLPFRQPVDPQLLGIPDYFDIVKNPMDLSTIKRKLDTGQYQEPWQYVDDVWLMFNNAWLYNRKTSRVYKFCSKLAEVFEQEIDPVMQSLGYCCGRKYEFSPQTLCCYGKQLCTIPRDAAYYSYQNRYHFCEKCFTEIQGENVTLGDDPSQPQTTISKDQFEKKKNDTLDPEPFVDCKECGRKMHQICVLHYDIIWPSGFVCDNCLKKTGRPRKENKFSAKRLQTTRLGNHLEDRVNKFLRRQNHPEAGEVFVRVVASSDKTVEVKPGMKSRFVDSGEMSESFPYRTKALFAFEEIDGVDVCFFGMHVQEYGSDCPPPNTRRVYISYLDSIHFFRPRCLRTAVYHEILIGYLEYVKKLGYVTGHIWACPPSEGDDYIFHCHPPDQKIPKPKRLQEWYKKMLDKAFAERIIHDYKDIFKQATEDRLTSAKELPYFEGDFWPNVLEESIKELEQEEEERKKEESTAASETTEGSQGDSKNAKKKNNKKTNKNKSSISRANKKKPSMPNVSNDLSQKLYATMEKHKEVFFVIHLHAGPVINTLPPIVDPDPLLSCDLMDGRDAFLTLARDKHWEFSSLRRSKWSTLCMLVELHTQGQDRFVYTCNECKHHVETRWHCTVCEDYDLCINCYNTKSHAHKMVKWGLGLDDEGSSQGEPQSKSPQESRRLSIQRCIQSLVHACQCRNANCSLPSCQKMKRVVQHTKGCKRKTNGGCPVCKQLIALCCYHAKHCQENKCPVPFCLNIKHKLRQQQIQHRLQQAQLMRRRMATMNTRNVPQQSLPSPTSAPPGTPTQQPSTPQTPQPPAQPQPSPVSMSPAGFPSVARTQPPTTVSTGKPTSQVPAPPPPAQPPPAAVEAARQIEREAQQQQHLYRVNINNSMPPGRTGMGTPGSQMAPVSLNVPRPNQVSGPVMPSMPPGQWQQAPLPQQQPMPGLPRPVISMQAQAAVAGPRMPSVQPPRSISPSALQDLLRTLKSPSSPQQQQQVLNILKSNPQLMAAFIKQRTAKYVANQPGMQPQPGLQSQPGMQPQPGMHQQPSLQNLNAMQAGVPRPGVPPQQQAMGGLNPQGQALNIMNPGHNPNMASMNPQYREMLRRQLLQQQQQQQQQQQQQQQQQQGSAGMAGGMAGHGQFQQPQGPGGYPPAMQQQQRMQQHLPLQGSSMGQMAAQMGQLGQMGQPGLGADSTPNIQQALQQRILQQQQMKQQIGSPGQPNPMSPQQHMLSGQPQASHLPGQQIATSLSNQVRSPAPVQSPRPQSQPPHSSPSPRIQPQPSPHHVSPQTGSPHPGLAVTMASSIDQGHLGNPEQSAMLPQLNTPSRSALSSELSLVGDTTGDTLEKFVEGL

[7] = target: Bromodomain testis-specific protein (Homo sapiens) (UniProt Q58F21); assay: Inhibition of human partial length BRDT bromodomain 1 (N21 to E137 residues) expressed in bacterial expression system assessed as residual activity at 1 uM by BROMOscan assay relative to control
CCRF-CEM = assay: Growth inhibition of human CCRF-CEM cells after 48 hrs by sulforhodamine B assay; format: functional; summary of the method: as §2
[8] = target: Bromodomain-containing protein 3 (Homo sapiens) (UniProt Q15059); assay: Inhibition of human partial length BRD3 bromodomain 1 (P24 to E144 residues) expressed in bacterial expression system assessed as residual activity at 1 uM by BROMOscan assay relative to control
[9] = target: SWI/SNF-related matrix-associated actin-dependent regulator of chromatin subfamily A member 4 (Homo sapiens) (UniProt P51532); assay: Inhibition of human partial length SMARCA4 (A1448 to S1575 residues) expressed in bacterial expression system assessed as residual activity at 1 uM by BROMOscan assay relative to control
M14 = assay: Growth inhibition of human M14 cells after 48 hrs by sulforhodamine B assay; format: functional; details: M14, 48 h; summary of the method: as §2
Malme-3M = assay: Growth inhibition of human MALME-3M cells after 48 hrs by sulforhodamine B assay; format: functional; summary of the method: as §2
TK-10 = assay: Growth inhibition of human TK10 cells after 48 hrs by sulforhodamine B assay; format: functional; details: TK-10, 48 h
Summary of the method: (§4)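 NCI-60 panel cells treated at five concentrations from 10 nM to 100 μM for 48 h. Read-out by sulforhodamine B protein stain. GI50 and total growth inhibition (TGI, if below 100 μM) taken from the concentration-response data.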

[10] = Intrinsic clearance in human liver microsomes at 3 uM; format: ADME, microsome; details: read-out: CLH
HCC 2998 = assay: Growth inhibition of human HCC2998 cells after 48 hrs by sulforhodamine B assay; format: functional; details: HCC 2998, 48 h; summary of the method: as §2
SN12C = assay: Growth inhibition of human SN12C cells at 10 uM after 48 hrs by sulforhodamine B assay relative to control; format: functional; details: read-out: GI; summary of the method: as §3
[11] = target: Bromodomain-containing protein 2 (Homo sapiens) (UniProt P25440); assay: Inhibition of human partial length BRD2 bromodomain 1 (K71 to N194 residues) expressed in bacterial expression system assessed as residual activity at 1 uM by BROMOscan assay relative to control
HOP-62 [12] = assay: Growth inhibition of human HOP62 cells after 48 hrs by sulforhodamine B assay; format: functional; details: HOP-62, 48 h; summary of the method: as §2
NCI-H23 = assay: Growth inhibition of human NCI-H23 cells after 48 hrs by sulforhodamine B assay; format: functional; details: NCI-H23, 48 h
Summary of the method: (§5)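 NCI-60 panel follow-up: five concentrations from 10 nM to 100 μM, 48 h exposure. Growth read by sulforhodamine B protein staining. GI50 derived from the concentration-response, with the concentration for total growth inhibition (TGI) also recorded when below 100 μM.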

RXF 393 = assay: Growth inhibition of human RXF393 cells at 10 uM after 48 hrs by sulforhodamine B assay relative to control; format: functional; details: RXF 393, 48 h, read-out: GI; summary of the method: as §3
PC-3 = assay: Growth inhibition of human PC3 cells after 48 hrs by sulforhodamine B assay; format: functional; details: PC-3, 48 h; summary of the method: as §5
UACC-62 = assay: Growth inhibition of human UACC62 cells after 48 hrs by sulforhodamine B assay; format: functional; details: UACC-62, 48 h; summary of the method: as §4

Work on `Cc1noc(C)c1-c1cc(O)cc(C(O)c2ccccc2)c1` (stereo not given) yielded an inhibition of growth at 10 µM (DU-145) of 12.5%, an Activity [1] of 93% and a GI50 (HT-29) of 4.54 to 5.79 µM. The GI50 (HCT-116) was 7.08 µM, the Activity [2] was 66% and the inhibition of growth at 10 µM (OVCAR-8) was 61.4%. For the same compound, the inhibition of growth at 10 µM (HOP-62 [3]) was 52.8%, the Activity (Peregrin (Homo sapiens)) was 100% and the inhibition of growth at 10 µM (UACC-257) was 59.6%. The Activity [4] was 100%, the Activity [5] was 3.7% and the Activity [6] was 43%. The Activity [7] was 8.8%, the GI50 (CCRF-CEM) was 14.8 µM and the Activity [8] was 0.5%. The Activity [9] was 100%, the GI50 (M14) was 4.48 µM and the GI50 (Malme-3M) was 28.9 µM. It also gave a GI50 (TK-10) of 1.08 µM, a microsomal CLint at 3 µM [10] of 34.8 µL/min/mg and a GI50 (HCC 2998) of 8.55 µM. For the same compound, the inhibition of growth at 10 µM (SN12C) was 25.5%, the Activity [11] was 1.4% and the GI50 (HOP-62 [12]) was 4.89 µM.
`COc1ccccc1S(=O)(=O)Nc1ccc2c(c1)CN(C)C(=O)N2` showed an inhibition of growth at 10 µM (DU-145) of 22.2%, a GI50 (HT-29) of 3 µM and a GI50 (HCT-116) of 4.5 µM. The GI50 (NCI-H23) was 8.5 µM, the inhibition of growth at 10 µM (OVCAR-8) was 43.8% and the inhibition of growth at 10 µM (HOP-62 [3]) was 55.7%. It also gave an inhibition of growth at 10 µM (RXF 393) of 26.7%, an inhibition of growth at 10 µM (UACC-257) of 66.2% and a GI50 (PC-3) of 28.2 µM. For the same compound, the GI50 (CCRF-CEM) was 7.8 µM, the GI50 (UACC-62) was 0.7 µM and the GI50 (M14) was 2.9 µM. For the same compound, the GI50 (TK-10) was 1.6 µM, the TGI (TK-10) was 58.9 µM and the inhibition of growth at 10 µM (SN12C) was 46.8%. It also gave a GI50 (HOP-62 [12]) of 2.5 µM.
